Laboratory results taken from ChEMBL document CHEMBL2412977, “Synthetic studies of centromere-associated protein-E (CENP-E) inhibitors: 1.Exploration of fused bicyclic core scaffolds using electrostatic potential map” (Bioorg Med Chem, 2013).

Tests used:
[1] = molecular target: T1, Centromere-associated protein E (Homo sapiens, UniProt Q02224); test: Inhibition of ATPase activity of CENP-E motor domain (unknown origin) by high throughput screening assay
[2] = molecular target: T1, Centromere-associated protein E; test: Inhibition of human ATPase activity of CENP-E motor domain assessed as ADP production after 60 mins by ADP-Glo luminescence assay
HeLa = test: Induction of mitotic arrest in human HeLa cells assessed as accumulation of phosphorylated histone H3 after 16 hrs by FACS analysis; assay type: functional, cell-based
Outline: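 HeLa cells scored for phosphorylated histone H3 positive cell count (%) by FACS. EC50 is the concentration giving a response halfway between baseline and maximum p-HH3 positive count.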

[3] = Permeability of the compound at pH 7.4 by PAMPA; assay type: ADME; conditions: read-out: permeability
Outline: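 Passive permeability measured in a parallel artificial membrane permeability assay (PAMPA) system at pH 7.4, reported in nm/sec.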

T1 sequence (Q02224 whole entry, the tested form may be a part): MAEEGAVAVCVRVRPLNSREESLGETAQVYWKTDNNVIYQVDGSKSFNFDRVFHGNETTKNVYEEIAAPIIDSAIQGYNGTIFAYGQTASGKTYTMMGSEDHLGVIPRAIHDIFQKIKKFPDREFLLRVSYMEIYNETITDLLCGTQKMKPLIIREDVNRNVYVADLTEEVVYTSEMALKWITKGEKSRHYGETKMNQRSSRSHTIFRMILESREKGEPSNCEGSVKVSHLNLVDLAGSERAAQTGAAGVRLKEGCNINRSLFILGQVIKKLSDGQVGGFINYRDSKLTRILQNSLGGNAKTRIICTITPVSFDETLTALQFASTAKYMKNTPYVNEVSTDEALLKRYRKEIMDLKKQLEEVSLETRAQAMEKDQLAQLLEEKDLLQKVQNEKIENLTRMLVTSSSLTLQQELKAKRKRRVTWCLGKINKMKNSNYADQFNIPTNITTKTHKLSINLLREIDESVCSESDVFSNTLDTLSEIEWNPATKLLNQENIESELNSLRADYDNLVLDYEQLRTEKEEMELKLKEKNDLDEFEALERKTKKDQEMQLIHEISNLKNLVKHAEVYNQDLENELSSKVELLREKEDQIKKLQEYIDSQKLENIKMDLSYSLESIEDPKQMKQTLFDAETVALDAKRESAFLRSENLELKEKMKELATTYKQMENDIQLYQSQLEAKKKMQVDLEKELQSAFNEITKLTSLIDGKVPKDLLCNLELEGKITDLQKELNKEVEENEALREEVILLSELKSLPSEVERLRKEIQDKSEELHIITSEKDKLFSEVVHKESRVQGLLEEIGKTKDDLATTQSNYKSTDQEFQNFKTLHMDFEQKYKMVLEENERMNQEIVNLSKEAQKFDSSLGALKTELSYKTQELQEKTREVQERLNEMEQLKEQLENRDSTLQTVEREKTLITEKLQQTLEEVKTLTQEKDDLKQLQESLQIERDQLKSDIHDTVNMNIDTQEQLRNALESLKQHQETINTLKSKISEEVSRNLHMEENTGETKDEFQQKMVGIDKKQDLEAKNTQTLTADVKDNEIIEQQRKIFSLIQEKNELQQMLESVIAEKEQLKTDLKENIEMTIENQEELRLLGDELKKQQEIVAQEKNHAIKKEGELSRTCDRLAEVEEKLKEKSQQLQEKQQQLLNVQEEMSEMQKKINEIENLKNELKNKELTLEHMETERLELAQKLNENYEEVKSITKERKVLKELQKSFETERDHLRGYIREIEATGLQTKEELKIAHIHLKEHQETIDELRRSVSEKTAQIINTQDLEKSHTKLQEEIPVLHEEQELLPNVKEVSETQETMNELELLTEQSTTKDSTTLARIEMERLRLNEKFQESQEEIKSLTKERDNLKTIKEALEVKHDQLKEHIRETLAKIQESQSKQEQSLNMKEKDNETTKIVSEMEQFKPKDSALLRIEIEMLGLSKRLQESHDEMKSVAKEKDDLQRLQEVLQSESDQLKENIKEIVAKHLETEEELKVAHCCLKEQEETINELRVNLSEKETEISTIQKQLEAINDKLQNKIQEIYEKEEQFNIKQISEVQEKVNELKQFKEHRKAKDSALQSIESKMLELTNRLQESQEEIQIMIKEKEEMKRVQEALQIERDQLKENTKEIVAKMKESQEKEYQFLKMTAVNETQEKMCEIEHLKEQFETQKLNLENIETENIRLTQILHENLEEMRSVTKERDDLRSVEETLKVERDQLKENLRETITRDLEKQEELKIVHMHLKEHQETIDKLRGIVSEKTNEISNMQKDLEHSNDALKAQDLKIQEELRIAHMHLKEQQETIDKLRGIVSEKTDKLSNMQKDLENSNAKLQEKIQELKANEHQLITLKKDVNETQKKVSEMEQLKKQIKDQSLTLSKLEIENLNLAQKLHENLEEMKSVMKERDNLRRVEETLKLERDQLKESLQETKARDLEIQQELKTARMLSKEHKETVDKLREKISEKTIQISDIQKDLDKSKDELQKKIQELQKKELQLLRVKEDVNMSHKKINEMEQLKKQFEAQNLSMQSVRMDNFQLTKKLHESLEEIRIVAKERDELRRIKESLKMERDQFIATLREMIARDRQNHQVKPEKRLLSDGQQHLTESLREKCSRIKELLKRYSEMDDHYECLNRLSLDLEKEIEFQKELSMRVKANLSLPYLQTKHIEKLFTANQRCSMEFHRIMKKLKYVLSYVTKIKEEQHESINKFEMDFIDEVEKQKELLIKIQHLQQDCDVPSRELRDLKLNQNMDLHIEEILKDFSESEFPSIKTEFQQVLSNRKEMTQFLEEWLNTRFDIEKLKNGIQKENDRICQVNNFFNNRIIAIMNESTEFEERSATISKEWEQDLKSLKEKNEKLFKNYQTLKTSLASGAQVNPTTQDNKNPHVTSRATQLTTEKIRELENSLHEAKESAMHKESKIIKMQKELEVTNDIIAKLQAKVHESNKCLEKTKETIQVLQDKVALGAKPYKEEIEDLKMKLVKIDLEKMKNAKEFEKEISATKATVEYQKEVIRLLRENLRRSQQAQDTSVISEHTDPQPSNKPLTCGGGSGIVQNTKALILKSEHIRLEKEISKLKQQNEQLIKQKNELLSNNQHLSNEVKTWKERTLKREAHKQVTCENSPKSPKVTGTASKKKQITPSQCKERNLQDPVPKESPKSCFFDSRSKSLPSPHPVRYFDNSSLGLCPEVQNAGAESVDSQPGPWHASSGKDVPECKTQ

| IC50 [2] [nM] | SMILES | further results |
| --- | --- | --- |
| – | CN(Cc1cc(C(F)(F)F)cc(C(F)(F)F)c1)C(=O)c1c(-c2ccc(F)cc2)c2cscc2c(=O)n1C | IC50 [1]: 2100 nM |
| 72 | CN(C)CCn1c(C(=O)N(C)Cc2ccc(Cl)c(Cl)c2)c(-c2ccc(F)cc2)c2cscc2c1=O | – |
| 8500 | CN(C)CCN(Cc1ccc(Cl)c(Cl)c1)C(=O)c1c(-c2ccc(F)cc2)c2ccccc2n1C | – |
| 2100 | Cc1c(C(=O)N(CCN(C)C)Cc2ccc(Cl)c(Cl)c2)n(-c2ccc(F)cc2)c2ccccc12 | – |
| 2000 | CN(C)CCN(Cc1ccc(Cl)c(Cl)c1)C(=O)c1cc2sccc2n1-c1ccc(F)cc1 | – |
| 32 | CN(C)CCN(Cc1ccc(Cl)c(Cl)c1)C(=O)c1cc2scc(Br)c2n1-c1ccc(F)cc1 | EC50 (HeLa): 3000 nM; Papp [3]: 4.1 ×10⁻⁶ cm/s |
| 35 | CN(C)CCN(Cc1ccc(Cl)c(Cl)c1)C(=O)c1cc2scc(Cl)c2n1-c1ccc(F)cc1 | – |
| 100 | CN(C)CCN(Cc1ccc(Cl)c(Cl)c1)C(=O)c1c(-c2ccc(F)cc2)c2cscc2c(=O)n1C | – |
| 300 | CN(C)CCCn1c(C(=O)N(C)Cc2ccc(Cl)c(Cl)c2)c(-c2ccc(F)cc2)c2cscc2c1=O | – |
| 540 | CN(C)CCN(Cc1ccc(Cl)c(Cl)c1)C(=O)c1cc2scc(C#N)c2n1-c1ccc(F)cc1 | – |
| 140 | CN(C)CCN(Cc1ccc(Cl)c(Cl)c1)C(=O)c1cc2scc(C(F)(F)F)c2n1-c1ccc(F)cc1 | – |
| 1500 | CN(Cc1ccc(Cl)c(Cl)c1)C(=O)c1c(-c2ccc(F)cc2)c2cscc2c(=O)n1C | IC50 [1]: 1500 nM |
| 50 | CN(C)CCN(Cc1ccc(Cl)c(Cl)c1)C(=O)c1nc2cccc(Br)n2c1-c1ccc(F)cc1 | EC50 (HeLa): 1540 nM; Papp [3]: 35.3 ×10⁻⁶ cm/s |
| 370 | Cc1csc2cc(C(=O)N(CCN(C)C)Cc3ccc(Cl)c(Cl)c3)n(-c3ccc(F)cc3)c12 | – |
| 1800 | CN(Cc1ccc(Cl)c(Cl)c1)C(=O)c1c(-c2ccc(F)cc2)c2cscc2c(=O)n1CCO | – |
